Sampled rows, rich in hits. Any-hit rate of the full collection: about 5.1%.
STAT3 blocker = STAT3 signaling inhibition; U3A cells, IL-6 STAT3-luciferase reporter, luminescence; host cell line lacks STAT1; inhibition, % at 5.5 µM; 0.89% of 190,000 active; AID 862;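 active = inhibition above the mean inhibition across all screened compounds plus 3 SD, cut at about 44% in these data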;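 note: 0% = DMSO only wells and 100% = 100 µM nifuroxazide control wells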
STAT1 inh = reduces IFN-gamma driven STAT1 reporter signal. AID 920. NIH 3T3 STAT1-luciferase reporter, luminescence. 0.35% of 200,000 active. inhibition, % at 5.5 µM;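 active = inhibition above a set limit, the mean inhibition across all tested compounds plus 3 SD, cut at about 34% in these data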;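 note: 0% = IFN-gamma with DMSO and 100% = IFN-gamma with 300 µM nifuroxazide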
STAT1 activator = STAT1 signaling activation; NIH 3T3 STAT1-luciferase reporter, IFN-gamma, luminescence; 100% = IFN-gamma alone, no compound; activation (% of control), % at 5.5 µM; 2.6% of 200,000 active; AID 932;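 active = activation above the screen-wide mean activation plus 3 SD, cut at about 130% in these data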;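 note: raw ratio to IFN-gamma control signal so 100% means no change and 0% no light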
STAT3 activator = activators of IL-6 induced STAT3 signaling; U3A cells, IL-6 STAT3-luciferase reporter, luminescence; 100% = signal with IL-6 EC80 alone; activation (% of control), % at 5.6 µM; 0.91% of 190,000 active; AID 871;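 active = activation above the screen-wide mean of compound activation plus 3 SD, cut at about 130% in these data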;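 note: 0% = background luminescence of wells with medium and substrate only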
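Material: STAT3-luciferase reporter U3A cells; Probe or stimulus: IL-6 (33 ng/mL); Incubation: compound pre-incubation 1 h before IL-6, then 6 h stimulation at 37 °C; Technique: luminescence from STAT3-driven luciferase reporter; Evaluation: % activation versus median of IL-6-stimulated wells; Controls: IL-6-only high control.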
APP 5'UTR act = APP 5'UTR luciferase reporter activation; SH-SY5Y APP 5'UTR luciferase reporter, luminescence; zero percent = DMSO vehicle wells; 1% of 190,000 active; AID 1276; activation, % at 2 µM;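 active = activation above a set limit, based on mean plus 3 SD of controls, cut at about 140% in these data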
NF-kB expr up = raises NF-kB expression in human neuronal cells. NF-kB reporter expression; hits give high values. fold change at 12.5 µM. 1.6% of 190,000 active; in the data active = fold change above about 3.3
Active calls of the source: *.

Screening CCOC(=O)c1c(C)[nH]c(C2=NNC(=Nc3cccc(Cl)c3)SC2)c1C returned STAT3 blocker 10, STAT1 inh 5, STAT1 activator 96, STAT3 activator 92, APP 5'UTR act 10 and NF-kB expr up 1.1.
For CCc1ccc(N(C(=O)c2ccco2)C(C(=O)NC2CCCC2)c2ccco2)cc1 (stereo not given) the results were STAT3 blocker -7, STAT1 inh -3, STAT1 activator 104, STAT3 activator 107, APP 5'UTR act -5 and NF-kB expr up 1.3.
`COc1ccc(C(=O)N/N=C/C(Br)=C/c2ccccc2)cc1` gave STAT3 blocker 2, STAT1 inh 11, STAT1 activator 90, STAT3 activator 97, APP 5'UTR act -24 and NF-kB expr up 0.99.
Screening O=C(NC1CCCCC1)c1ccccc1NC(=O)C1CC1 returned STAT3 blocker 4, STAT1 inh -9, STAT1 activator 108, STAT3 activator 99, APP 5'UTR act -8 and NF-kB expr up 1.1.
For C/C(=N\NC(=O)C(=O)Nc1cccc(C(F)(F)F)c1)c1ccc(Cl)s1 the results were STAT3 blocker 28, STAT1 inh 5, STAT1 activator 95, STAT3 activator 78, APP 5'UTR act 12 and NF-kB expr up 1.3.
Screening COc1ccccc1C(=O)Nc1ccc2c3c(cccc13)CC2 returned STAT3 blocker -2, STAT1 inh -36, STAT1 activator 132*, STAT3 activator 99, APP 5'UTR act 48 and NF-kB expr up 1.5.
Screening CCOCCc1c(O)nc(SCCOc2ccc(C)c(C)c2)[nH]c1=O returned STAT3 blocker 5, STAT1 inh -15, STAT1 activator 112, STAT3 activator 99, APP 5'UTR act 0 and NF-kB expr up 0.97.
For Cc1cc(N2CCCCC2)n2ncc(-c3ccccc3)c2n1 the results were STAT3 blocker 48*, STAT1 inh -12, STAT1 activator 111, STAT3 activator 63, APP 5'UTR act 217* and NF-kB expr up 1.2.
For N#C/C(C(=O)Oc1ccccc1)=C1\C=CC=CN1 the results were STAT3 blocker 9, STAT1 inh -46, STAT1 activator 142*, STAT3 activator 95, APP 5'UTR act 57 and NF-kB expr up 1.9.
Screening COc1ccc(C(=O)C(OC(=O)c2ccccc2)c2ccccc2)cc1 (stereo not given) returned STAT3 blocker -22, STAT1 inh -36, STAT1 activator 133*, STAT3 activator 125, APP 5'UTR act 42 and NF-kB expr up 1.5.
Screening Cn1cc(CN2CCc3c([nH]c4ccccc34)C2C(C)(C)C)cn1 (stereo not given) returned STAT3 blocker -32, STAT1 inh -1, STAT1 activator 99, STAT3 activator 133 and APP 5'UTR act 0.
Screening CCn1cc(CNC(=O)CCc2nnc(CCC3CCCCC3)o2)cn1 returned STAT3 blocker -5, STAT1 inh -1, STAT1 activator 99, STAT3 activator 106, APP 5'UTR act 7 and NF-kB expr up 1.3.
For Clc1cccc(CSc2ccc(-c3ccco3)nn2)c1 the results were STAT3 blocker 19, STAT1 inh -10, STAT1 activator 110, STAT3 activator 88, APP 5'UTR act 22 and NF-kB expr up 1.2.
`Cc1sc2ncnc(Sc3ccccc3C(=O)O)c2c1C` gave STAT3 blocker 7, STAT1 inh -5, STAT1 activator 103, STAT3 activator 103, APP 5'UTR act 15 and NF-kB expr up 0.88.
COCCNc1nc2sc3c(c2c(=O)n1Cc1ccco1)CCCCC3 was read as STAT3 blocker -11, STAT1 inh -32, STAT1 activator 129*, STAT3 activator 111, APP 5'UTR act 91 and NF-kB expr up 1.9.
For CCCCN1CCc2c([nH]c3c(C)cccc23)C1=O the results were STAT3 blocker 3, STAT1 inh -32, STAT1 activator 128, STAT3 activator 103, APP 5'UTR act 87 and NF-kB expr up 3.5*.
Screening CCN(c1ccccc1)S(=O)(=O)c1ccc(NC(=O)c2ccco2)cc1 returned STAT3 blocker 5, STAT1 inh -6, STAT1 activator 103, STAT3 activator 98, APP 5'UTR act -3 and NF-kB expr up 0.84.
Screening CC(C(=O)O)c1ccc(N2Cc3ccccc3C2=O)cc1 (stereo not given) returned STAT3 blocker 30, STAT1 inh -49, STAT1 activator 145*, STAT3 activator 76, APP 5'UTR act 74 and NF-kB expr up 6.2*.
For O=C(COc1ccccc1)Nc1ccccc1Cl the results were STAT3 blocker 14, STAT1 inh -37, STAT1 activator 132*, STAT3 activator 96, APP 5'UTR act 70 and NF-kB expr up 1.6.
Screening COc1ccc2c(CC(=O)N3CCc4ccccc43)coc2c1 returned STAT3 blocker 4, STAT1 inh -29, STAT1 activator 127, STAT3 activator 101, APP 5'UTR act 142* and NF-kB expr up 4.9*.
For O=C(Nc1ccccn1)c1ccc([N+](=O)[O-])o1 the results were STAT3 blocker 6, STAT1 inh 6, STAT1 activator 94, STAT3 activator 95, APP 5'UTR act -27 and NF-kB expr up 4.3*.
Screening Cc1cccc(/C(N)=N/OC(=O)c2ccco2)c1 returned STAT3 blocker 24, STAT1 inh -11, STAT1 activator 110, STAT3 activator 82, APP 5'UTR act 163* and NF-kB expr up 6.4*.
`CN1c2ccsc2/C(=N/Nc2ccc(F)cc2)CS1(=O)=O` gave STAT3 blocker -31, STAT1 inh -12, STAT1 activator 111, STAT3 activator 126, APP 5'UTR act 47 and NF-kB expr up 1.1.
Screening COc1ccc(NC(=O)Cc2ccc(Cl)c(Cl)c2)cn1 returned STAT3 blocker 8, STAT1 inh -8, STAT1 activator 106, STAT3 activator 100, APP 5'UTR act 9 and NF-kB expr up 1.1.
Screening CCN(Cc1ccccc1)C(=O)C(C)OC(=O)c1cc(S(=O)(=O)Nc2c(C)n(C)n(-c3ccccc3)c2=O)ccc1C (stereo not given) returned STAT3 blocker 0, STAT1 inh 4, STAT1 activator 95, STAT3 activator 102, APP 5'UTR act 6 and NF-kB expr up 1.4.
`C/C(=N\Nc1ccc(C(F)(F)F)cn1)c1ccncc1` gave STAT3 blocker 16, STAT1 inh -36, STAT1 activator 134*, STAT3 activator 88, APP 5'UTR act 30 and NF-kB expr up 1.8.
Cc1nn(-c2ccccc2)c(Cl)c1/C=N/Nc1nc2ccccc2n1C was read as STAT3 blocker 12, STAT1 inh -49, STAT1 activator 145*, STAT3 activator 96, APP 5'UTR act 77 and NF-kB expr up 1.8.

Compound activity: PubChem BioAssay, several laboratories
